# ChEMBL document CHEMBL3612047, “Synthesis, antiproliferative activity and possible mechanism of action of novel 2-acetamidobenzamides bearing the 2-phenoxy functionality” (Bioorg Med Chem, 2015)
# The source made the active and inactive calls. No cut-off for these calls is given here.
# Columns and labels:
# K562 [1] = assay: Growth inhibition of human K562 cells at 10 uM incubated for 24 hrs by trypan blue dye exclusion assay; assay type: functional; settings: K562, 24 h, read-out: GI
# Procedure, shortened: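 K562 cells in medium with 5% FBS at 37 °C, 5% CO₂. About 2 × 10⁵ cells/mL cultured 24 h, then compound added at 10 μM. After 24 h exposure, cells counted by hemocytometer and viability scored by trypan blue exclusion, reported as percent growth inhibition.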
# K562 [2] = assay: Growth inhibition of human K562 cells incubated for 24 hrs by trypan blue dye exclusion assay; assay type: functional, cell-based; settings: K562, 24 h
# Procedure, shortened: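 K562 cells, about 2 × 10⁵ cells/mL, precultured 24 h, then exposed 24 h to a range of compound concentrations. Viable cells counted by hemocytometer with trypan blue exclusion to derive IC₅₀.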
# [3] = Cytotoxicity against human HuDe cells incubated for 72 hrs by MTT assay; assay type: cell-based
# Procedure, shortened: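 HuDe primary culture from human epidermis, seeded at 2 × 10⁴ cells/mL. Test drugs at different concentrations, or 0.1% DMSO, added 24 h after seeding, with 72 h exposure. MTT (5 mg/mL in PBS) then applied for 3 h at 37 °C. Formazan solubilized with isopropanol/triton X-100/HCl and read at 570 nm with 690 nm blank.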
# [4] = Growth inhibition of human NCI60 cells assessed as cell growth level at 10 uM by NCI standard protocol based method; assay type: functional; parameters: scale not given: the % may be the effect or the level left
# Procedure, shortened: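 NCI 60-cell-line screen (leukemia, lung, colon, melanoma, renal, ovarian, brain, breast, prostate) run to the NCI standard protocol. Single high dose of 10⁻⁵ M, read as growth percent. Mean graph midpoint is the arithmetic mean over all lines tested.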
# HL-60(TB) = assay: Growth inhibition of human HL-60(TB) cells by NCI standard protocol based method; assay type: functional
# Procedure, shortened: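 Tested in the NCI 60-cell-line screen under its standard protocol. A single-dose prescreen was run at 10⁻⁵ M, then a five-dose assay. GI50 is the molar concentration that inhibits net cell growth by 50%.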
# K562 [5] = assay: Growth inhibition of human K562 cells by NCI standard protocol based method; assay type: functional
# Procedure, shortened: (§1)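 NCI full 60-cell-line panel, 5-dose assay to the NCI standard protocol. GI₅₀ is the molar concentration inhibiting 50% net cell growth. Mean graph midpoint is averaged over all lines; where the effect is not reached, the highest tested concentration is used.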
# [6] = Growth inhibition of human RPMI8226 cells by NCI standard protocol based method; assay type: functional; settings: RPMI-8226; procedure, shortened: as §1
# SR = assay: Growth inhibition of human SR cells by NCI standard protocol based method; assay type: functional
# Procedure, shortened: (§2)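 NCI 60-cell-line screen, standard NCI protocol. Single high dose of 10⁻⁵ M first, then a 5-dose assay across the full panel. Reported as GI₅₀, TGI and LC₅₀, the molar concentrations giving 50% net growth inhibition, total growth inhibition and 50% net cell death. Where an effect was not reached, the highest tested concentration was used.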
# A549 = assay: Growth inhibition of human A549/ATCC cells by NCI standard protocol based method; assay type: functional; procedure, shortened: as §1
# HOP-62 = assay: Growth inhibition of human HOP62 cells by NCI standard protocol based method; assay type: functional; procedure, shortened: as §1
# [7] = Growth inhibition of human HOP92 cells by NCI standard protocol based method; assay type: functional; settings: HOP-92; procedure, shortened: as §1
# NCI-H23 = assay: Growth inhibition of human NCI-H23 cells by NCI standard protocol based method; assay type: functional; procedure, shortened: as §1
# NCI-H460 = assay: Growth inhibition of human NCI-H460 cells by NCI standard protocol based method; assay type: functional; procedure, shortened: as §1
# NCI-H522 = assay: Growth inhibition of human NCI-H522 cells by NCI standard protocol based method; assay type: functional; procedure, shortened: as §1
# HCT-116 = assay: Growth inhibition of human HCT116 cells by NCI standard protocol based method; assay type: functional; procedure, shortened: as §1
# HCT-15 = assay: Growth inhibition of human HCT15 cells by NCI standard protocol based method; assay type: functional; procedure, shortened: as §1
# KM12 = assay: Growth inhibition of human KM12 cells by NCI standard protocol based method; assay type: functional; procedure, shortened: as §1
# SF-268 = assay: Growth inhibition of human SF268 cells by NCI standard protocol based method; assay type: functional; procedure, shortened: as §1
# [8] = Growth inhibition of human SF539 cells by NCI standard protocol based method; assay type: functional; settings: SF-539; procedure, shortened: as §1
# SNB-19 = assay: Growth inhibition of human SNB19 cells by NCI standard protocol based method; assay type: functional; procedure, shortened: as §2
# SNB-75 = assay: Growth inhibition of human SNB75 cells by NCI standard protocol based method; assay type: functional; procedure, shortened: as §2
# M14 = assay: Growth inhibition of human M14 cells by NCI standard protocol based method; assay type: functional; procedure, shortened: as §1
# SK-MEL-2 = assay: Growth inhibition of human SK-MEL-2 cells by NCI standard protocol based method; assay type: functional; procedure, shortened: as §1
# SK-MEL-28 = assay: Growth inhibition of human SK-MEL-28 cells by NCI standard protocol based method; assay type: functional; procedure, shortened: as §1
# UACC-62 = assay: Growth inhibition of human UACC62 cells by NCI standard protocol based method; assay type: functional; procedure, shortened: as §2
# OVCAR-3 = assay: Growth inhibition of human OVCAR3 cells by NCI standard protocol based method; assay type: functional; procedure, shortened: as §1
# OVCAR-5 = assay: Growth inhibition of human OVCAR5 cells by NCI standard protocol based method; assay type: functional; procedure, shortened: as §1
# OVCAR-8 = assay: Growth inhibition of human OVCAR8 cells by NCI standard protocol based method; assay type: functional; procedure, shortened: as §1
# NCI/ADR-RES = assay: Growth inhibition of human NCI/ADR-RES cells by NCI standard protocol based method; assay type: functional; procedure, shortened: as §1
# SK-OV-3 = assay: Growth inhibition of human SKOV3 cells by NCI standard protocol based method; assay type: functional; procedure, shortened: as §2
# A498 = assay: Growth inhibition of human A498 cells by NCI standard protocol based method; assay type: functional; procedure, shortened: as §1
# ACHN = assay: Growth inhibition of human ACHN cells by NCI standard protocol based method; assay type: functional; procedure, shortened: as §1
# TK-10 = assay: Growth inhibition of human TK10 cells by NCI standard protocol based method; assay type: functional; procedure, shortened: as §2
# UO-31 = assay: Growth inhibition of human UO31 cells by NCI standard protocol based method; assay type: functional; procedure, shortened: as §2
# PC-3 = assay: Growth inhibition of human PC3 cells by NCI standard protocol based method; assay type: functional; procedure, shortened: as §1
# DU-145 = assay: Growth inhibition of human DU145 cells by NCI standard protocol based method; assay type: functional; procedure, shortened: as §1
# MCF7 = assay: Growth inhibition of human MCF7 cells by NCI standard protocol based method; assay type: functional; procedure, shortened: as §1
# MDA-MB-231 = assay: Growth inhibition of human MDA-MB-231 cells by NCI standard protocol based method; assay type: functional; procedure, shortened: as §1
# MDA-MB-468 = assay: Growth inhibition of human MDA-MB-468 cells by NCI standard protocol based method; assay type: functional; procedure, shortened: as §1
# [9] = Growth inhibition of human NCI60 cells by NCI standard protocol based method; assay type: functional; settings: for TGI: read-out: pTGI (converted); procedure, shortened: as §1
# Tubulin (Homo sapiens) = Tubulin (Homo sapiens) (UniProt P68371+Q9H4B7+P0DPH7+P68366+Q13509+Q71U36+P04350+Q3ZCM7+P07437+P68363+Q9BQE3+Q6PEY2+Q13885+Q9BVA1+Q9BUF5); assay: Inhibition of tubulin (unknown origin) assembly; assay type: protein-complex assay
# NCI-H226 = assay: Growth inhibition of human NCI-H226 cells by NCI standard protocol based method; assay type: functional; procedure, shortened: as §1
# UACC-257 = assay: Growth inhibition of human UACC257 cells by NCI standard protocol based method; assay type: functional; procedure, shortened: as §2
compound,measurement,setting,value
NC(=O)c1cc(Cl)ccc1NC(=O)COc1ccccc1,inhibition of growth at 10 µM,K562 [1],87%
same,IC50,K562 [2],1300 nM
same,IC50,[3],808000 nM
same,Activity,[4],46.4%
same,GI50,HL-60(TB),3290 nM
same,GI50,K562 [5],854 nM
same,GI50,[6],4330 nM
same,GI50,SR,777 nM
same,GI50,A549,7060 nM
same,GI50,HOP-62,5880 nM
same,GI50,[7],5700 nM
same,GI50,NCI-H23,5900 nM
same,GI50,NCI-H460,3000 nM
same,GI50,NCI-H522,3780 nM
same,GI50,HCT-116,2720 nM
same,GI50,HCT-15,1570 nM
same,GI50,KM12,2130 nM
same,GI50,SF-268,9890 nM
same,GI50,[8],1800 nM
same,GI50,SNB-19,11700 nM
same,GI50,SNB-75,1810 nM
same,GI50,M14,2210 nM
same,GI50,SK-MEL-2,5080 nM
same,GI50,SK-MEL-28,6250 nM
same,GI50,UACC-62,5420 nM
same,GI50,OVCAR-3,2300 nM
same,GI50,OVCAR-5,3860 nM
same,GI50,OVCAR-8,7060 nM
same,GI50,NCI/ADR-RES,1430 nM
same,GI50,SK-OV-3,8150 nM
same,GI50,A498,1410 nM
same,GI50,ACHN,10700 nM
same,GI50,TK-10,63800 nM
same,GI50,UO-31,17500 nM
same,GI50,PC-3,3220 nM
same,GI50,DU-145,6010 nM
same,GI50,MCF7,1810 nM
same,GI50,MDA-MB-231,9010 nM
same,GI50,MDA-MB-468,1740 nM
same,GI50,[9],4900 nM
same,LC50,[9],100000 nM
same,TGI,[9],72400 nM
same,inhibition,Tubulin (Homo sapiens),inactive
COc1cc(NC(=O)COc2ccccc2)c(C(N)=O)cc1OC,inhibition of growth at 10 µM,K562 [1],72.8%
same,IC50,K562 [2],580 nM
same,IC50,[3],163000 nM
same,Activity,[4],27.38%
same,GI50,HL-60(TB),293 nM
same,GI50,K562 [5],310 nM
same,GI50,[6],2270 nM
same,GI50,SR,515 nM
same,GI50,A549,917 nM
same,GI50,HOP-62,1750 nM
same,GI50,[7],17700 nM
same,GI50,NCI-H226,42800 nM
same,GI50,NCI-H23,1320 nM
same,GI50,NCI-H460,529 nM
same,GI50,NCI-H522,410 nM
same,GI50,HCT-116,620 nM
same,GI50,HCT-15,804 nM
same,GI50,KM12,443 nM
same,GI50,SF-268,6770 nM
same,GI50,[8],563 nM
same,GI50,SNB-19,3310 nM
same,GI50,SNB-75,547 nM
same,GI50,M14,4000 nM
same,GI50,SK-MEL-2,203 nM
same,GI50,SK-MEL-28,24200 nM
same,GI50,UACC-257,> 100000 nM
same,GI50,UACC-62,2520 nM
same,GI50,OVCAR-3,472 nM
same,GI50,OVCAR-5,15000 nM
same,GI50,OVCAR-8,3010 nM
same,GI50,NCI/ADR-RES,487 nM
same,GI50,SK-OV-3,3580 nM
same,GI50,A498,2770 nM
same,GI50,ACHN,8120 nM
same,GI50,TK-10,14400 nM
same,GI50,UO-31,13500 nM
same,GI50,PC-3,2230 nM
same,GI50,DU-145,914 nM
same,GI50,MCF7,661 nM
same,GI50,MDA-MB-231,2390 nM
same,GI50,MDA-MB-468,848 nM
same,GI50,[9],1950 nM
same,LC50,[9],93300 nM
same,TGI,[9],49000 nM
same,inhibition,Tubulin (Homo sapiens),inactive
